The nature of series [1]: Solubility of the compound. Format: physicochemical.
Series [2] in a line: Intrinsic clearance in rat liver microsomes at 1 uM measured up to 30 mins in presence of NADPH by HPLC analysis. Conditions: read-out: CLH. Format: ADME, microsome. The method in brief:
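Compound at 1 µM final was incubated with human or rat liver microsomes (0.5 mg protein/mL) in Tris buffer at 37 °C, started with NADPH (2 mM). Samples were quenched in cold ACN with indomethacin internal standard at 0, 5, 15 and 30 min (RLM) or 0, 15, 30 and 60 min (HLM) and analysed by HPLC. CLint = first-order degradation rate constant / microsomal protein concentration.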

Series [3] in a line: Oral bioavailability in Sprague-Dawley rat plasma at 1 mg/kg administered as single dose by LC-MS/MS analysis. Format: ADME, organism-based. An outline of the steps: (§1)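 Non-fasted male SD rats (200-250 g, n=3) received a single oral 1 mg/kg dose in NMP:PEG400:water (5:35:65). Femoral-vein blood was sampled pre-dose and at 0.25–24 h. Plasma was extracted with acetonitrile plus internal standard and analysed by LC-MS/MS over a 0.5–2000 ng/mL calibration range.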

A short description of series [4]: AUC (0 to infinity) in Sprague-Dawley rat plasma at 1 mg/kg, iv administered as single dose by LC-MS/MS analysis. The format is ADME, organism-based. Also on record: dose 1 mg/kg, time infinity, route intravenous. The method in brief: (§2)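 Male SD rats (200-250 g), not fasted, n=3, given a single 1 mg/kg IV dose in NMP:PEG400:water (5:35:65) via jugular/femoral vein catheters. Blood was taken from pre-dose to 24 h (0.033–24 h). Plasma was protein-precipitated with acetonitrile containing internal standard and quantified by LC-MS/MS against 0.5–2000 ng/mL standards.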

The nature of series [5]: Elimination half life in Sprague-Dawley rat plasma at 1 mg/kg, iv administered as single dose by LC-MS/MS analysis. The format is ADME, organism-based. The settings on record: read-out: beta t1/2 (converted). The method in brief:
as §2

Series [6] is described as follows: Volume of distribution at steady state in Sprague-Dawley rat plasma at 1 mg/kg, iv administered as single dose by LC-MS/MS analysis. Format: ADME, organism-based. Conditions: read-out: Vdss. The method in brief:
as §2

A short description of series [7]: Clearance in Sprague-Dawley rat plasma at 1 mg/kg, iv administered as single dose by LC-MS/MS analysis. Format: ADME, organism-based. An outline of the steps:
as §2

A further series has as its system Rattus norvegicus. Briefly: Clearance in Sprague-Dawley rat plasma at 1 mg/kg, iv administered as single dose by LC-MS/MS analysis relative to hepatic blood flow. Conditions: in vivo. The format is ADME, organism-based.
A short description of series [8]: Tmax in Sprague-Dawley rat plasma at 1 mg/kg, po administered as single dose by LC-MS/MS analysis. The format is ADME, organism-based. The method in brief:
as §1

The nature of series [9]: Cmax in Sprague-Dawley rat plasma at 1 mg/kg, po administered as single dose by LC-MS/MS analysis. Format: ADME, organism-based. Also on record: dose 1 mg/kg, route oral. The method in brief:
as §1

Series [10] can be described thus: AUC (infinity) in Sprague-Dawley rat plasma at 1 mg/kg, po administered as single dose by LC-MS/MS analysis. The format is ADME, organism-based. More on the design: dose 1 mg/kg, time infinity, route oral. An outline of the steps: as §1
A further series concerns Brain. The series is described as follows: Drug uptake in Sprague-Dawley rat brain at 1 mg/kg, po administered as single dose by LC-MS/MS analysis. Conditions: in vivo, read-out: Drug uptake. The format is ADME, organism-based. The method in brief:
(§3)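 Male SD rats got a single 1 mg/kg oral dose in NMP:PEG400:water (5:35:65). Total brain, CSF and plasma levels were then measured.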

The next series concerns Cerebrospinal fluid. Briefly: Drug uptake in Sprague-Dawley rat cerebrospinal fluid at 1 mg/kg, po administered as single dose by LC-MS/MS analysis. The format is ADME, organism-based. The settings on record: in vivo, read-out: Drug uptake. The method in brief:
as §3

The next series deals with Plasma. The series is described as follows: Drug uptake in Sprague-Dawley rat plasma at 1 mg/kg, po administered as single dose by LC-MS/MS analysis. The format is ADME, organism-based. The settings on record: read-out: Cp, in vivo. The method in brief:
as §3

Values after ≈ are worked out from the molar mass of the structure shown.

This note sets out measurements from ChEMBL document CHEMBL4007409, “Design and Synthesis of Novel and Selective Phosphodiesterase 2 (PDE2a) Inhibitors for the Treatment of Memory Disorders” (J Med Chem, 2017).

Consider `Cc1cc(N2CCCC(C(=O)Nc3ccc4c(c3)CCC4)C2)n2ncnc2n1` (centres undefined), for which, in [1], the solubility is 49 µg/mL (≈ 130 µM). Moreover, in series [2], the microsomal CLint at 1 µM was 67.9 µL/min/mg.

`Cc1cc([C@@H]2CN(C(=O)c3cc(C)c(F)c(F)c3)CC(F)(F)C2)n2ncnc2n1`: the microsomal CLint at 1 µM in series [2] was found to be 52.2 µL/min/mg.

Turning to `O=C(Nc1ccc2c(c1)CCC2)C1CCCN(c2ccnc3ncnn23)C1` (centres undefined), the concentration in solution in series [1] (solubility) came to 47 µg/mL (≈ 130 µM). In addition, the microsomal CLint at 1 µM in series [2] was 76.2 µL/min/mg.

In the case of `Cc1cc([C@H]2CN(C(=O)c3ccc(F)c(Br)c3)CC(F)(F)C2)n2ncnc2n1`, the microsomal CLint at 1 µM in series [2] was determined as 17.3 µL/min/mg.

For `Cc1cc(C2CCCN(C(=O)c3ccc(F)c(C)c3)C2)n2ncnc2n1` (centres undefined), in series [1], the solubility was determined as 35 µg/mL (≈ 99 µM). Also, in [2], the microsomal CLint at 1 µM turned out to be 33.5 µL/min/mg.

`COc1ccc(C(=O)N2CCCC(c3cc(C)nc4ncnn34)C2)cc1C` (centres undefined): in series [1], the solubility came out at 36 µg/mL (≈ 98.5 µM). The microsomal CLint at 1 µM in [2] amounted to 30.2 µL/min/mg.

In the case of `Cc1cc(N2CCCC(C(=O)Nc3ccc4ccccc4c3)C2)n2ncnc2n1` (centres undefined), the concentration in solution in [1] (solubility) came to 13 µg/mL (≈ 33.6 µM). Besides, in series [2], the microsomal CLint at 1 µM turned out to be 53.4 µL/min/mg.

As for `Cc1cc([C@@H]2CN(C(=O)c3ccc(F)c(Br)c3)CC(F)(F)C2)n2ncnc2n1`, in [2], the microsomal CLint at 1 µM was found to be 25.7 µL/min/mg. This molecule returned a bioavailability in [3] of 87%. In addition, the AUC(0-inf) in [4] is 508 ng·h/mL; in series [10], 442 ng·h/mL. The half-life in series [5] is 60.6 min. Moreover, the Vd in [6] worked out at 0.98 L/kg. Moreover, the clearance in series [7] was 32.8 mL/min/kg. For the same molecule, the CL in the series with Rattus norvegicus was 50%. Further, in series [8], the Tmax came out at 40.2 min. Besides, the highest level in series [9] (Cmax) was 201 ng/mL. Besides, the concentration with Brain turned out to be 66 nM; in the series on Cerebrospinal fluid, 15 nM; with Plasma it was 204 nM.

The molecule `Cc1cc([C@H]2CCCN(C(=O)c3ccc4ccccc4c3)C2)n2ncnc2n1` showed a solubility in series [1] of 37 µg/mL (≈ 99.6 µM). For the same molecule, the microsomal CLint at 1 µM in series [2] is 124 µL/min/mg.

As for `Cc1cc([C@@H]2CN(C(=O)c3ccc(F)c(C4CC4)c3)CC(F)(F)C2)n2ncnc2n1`, in series [2], the microsomal CLint at 1 µM stood at 162 µL/min/mg.

`O=C(Nc1ccc2c(c1)CCC2)C1CCCN(c2cc(C(F)(F)F)nc3ncnn23)C1` (centres undefined) showed a solubility in series [1] of 29 µg/mL (≈ 67.4 µM). The microsomal CLint at 1 µM in series [2] turned out to be 94.1 µL/min/mg.

Take `Cc1cc(C2CCCN(C(=O)c3ccc4c(c3)OCC4)C2)n2ncnc2n1` (centres undefined): in [1], the concentration in solution (solubility) came to 36 µg/mL (≈ 99.1 µM). For the same molecule, the microsomal CLint at 1 µM in series [2] amounted to 21.7 µL/min/mg.

`Cc1cc(C2CCCN(C(=O)c3ccc4ncccc4c3)C2)n2ncnc2n1` (centres undefined) showed a solubility in series [1] of 47 µg/mL (≈ 126 µM). In addition, the microsomal CLint at 1 µM in series [2] is 6.3 µL/min/mg.

As for `Cc1cc(C2CCCN(C(=O)c3ccc4c(c3)CCC4)C2)n2ncnc2n1` (centres undefined), the solubility in series [1] stood at 47 µg/mL (≈ 130 µM). For the same molecule, the microsomal CLint at 1 µM in series [2] is 83.9 µL/min/mg.

`Cc1cc([C@@H]2CCCN(C(=O)c3ccc4ccccc4c3)C2)n2ncnc2n1` registered a solubility in series [1] of 37 µg/mL (≈ 99.6 µM). Also, the microsomal CLint at 1 µM in series [2] is 41.4 µL/min/mg.

`COc1cc(Cl)ccc1NC(=O)C1CCCN(c2cc(C)nc3ncnn23)C1` (centres undefined) gave a solubility in [1] of 45 µg/mL (≈ 112 µM). In series [2], the microsomal CLint at 1 µM was determined as 78.9 µL/min/mg.

`Cc1cc(C2CCCN(C(=O)c3ccc4ccccc4c3)C2)n2ncnc2n1` (racemic) came in with a solubility in series [1] of 37 µg/mL (≈ 99.6 µM). The microsomal CLint at 1 µM in [2] is 85.6 µL/min/mg.

Consider `COc1ccc(C(=O)N2CC(c3cc(C)nc4ncnn34)CC(F)(F)C2)cc1C` (racemic), for which the microsomal CLint at 1 µM in series [2] is 67.7 µL/min/mg.

On to `Cc1cc(C2CN(C(=O)c3ccc4ccccc4c3)CC(F)(F)C2)n2ncnc2n1` (racemic), for which, in series [2], the microsomal CLint at 1 µM turned out to be 78.8 µL/min/mg.

One may read the solubility as how much of the substance goes into solution per volume. Read a high solubility as a readily soluble substance. Usually bioavailability stands for the share of a dose that reaches the circulation, judged against a reference dose that is usually intravenous. Read a high bioavailability as much systemic uptake. As usually defined, the AUC(0-inf) is the area under the concentration-time curve extrapolated to infinity. As a reminder, the clearance is a measure of how efficiently the substance is removed, as volume per time. Read a high clearance as efficient removal. A word on the Tmax: it is the time from dosing to the highest level. As usually defined, the Cmax is the highest concentration seen after dosing.
